A selection: hits, their analogues and other compounds. The true share with any hit is near 1.6%.
TDP2 absorb: blocks human TDP2 phosphodiesterase activity. AID 720702. recombinant TDP2, T5PNP hydrolysis, p-nitrophenol absorbance 415 nm. 370,000 tested, 0.34% active. inhibition, % at 12.8 µM;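 active means inhibition above the mean of all tested compounds plus 3 SD, set per campaign, cut at about 25% in these data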;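 further: 0% = DMSO with enzyme and 100% = buffer with substrate but no TDP2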
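Incubation: 2 h at 37 °C; Test system: recombinant human TDP2; Quantity: enzyme 120 nM; Read-out basis: percent inhibition; Medium: 50 mM Tris-HCl pH 7.5 with Mg2+, KCl, DTT, BSA; Repeats: single replicate; Compound: 12.8 µM single point, 1% DMSO; Signal: epi absorbance; Reagent: 5 mM T5PNP chromogenic substrate; Benchmarks: no-enzyme high, DMSO-plus-enzyme low.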
UHRF1 binding: blocks human UHRF1 binding to methylated DNA | inhibition, % at 4.4 µM | Q96T88 | 370,000 tested, 0.75% active | UHRF1 binding to methylated oligo, TR-FRET | AID 687016;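 further: UHRF1 SRA domain binding a hemimethylated CpG hairpin DNA probe; 0% = median of test compound wells and 100% = reference inhibitor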
Target sequence (Q96T88 whole entry, looked up, the tested form may be a part): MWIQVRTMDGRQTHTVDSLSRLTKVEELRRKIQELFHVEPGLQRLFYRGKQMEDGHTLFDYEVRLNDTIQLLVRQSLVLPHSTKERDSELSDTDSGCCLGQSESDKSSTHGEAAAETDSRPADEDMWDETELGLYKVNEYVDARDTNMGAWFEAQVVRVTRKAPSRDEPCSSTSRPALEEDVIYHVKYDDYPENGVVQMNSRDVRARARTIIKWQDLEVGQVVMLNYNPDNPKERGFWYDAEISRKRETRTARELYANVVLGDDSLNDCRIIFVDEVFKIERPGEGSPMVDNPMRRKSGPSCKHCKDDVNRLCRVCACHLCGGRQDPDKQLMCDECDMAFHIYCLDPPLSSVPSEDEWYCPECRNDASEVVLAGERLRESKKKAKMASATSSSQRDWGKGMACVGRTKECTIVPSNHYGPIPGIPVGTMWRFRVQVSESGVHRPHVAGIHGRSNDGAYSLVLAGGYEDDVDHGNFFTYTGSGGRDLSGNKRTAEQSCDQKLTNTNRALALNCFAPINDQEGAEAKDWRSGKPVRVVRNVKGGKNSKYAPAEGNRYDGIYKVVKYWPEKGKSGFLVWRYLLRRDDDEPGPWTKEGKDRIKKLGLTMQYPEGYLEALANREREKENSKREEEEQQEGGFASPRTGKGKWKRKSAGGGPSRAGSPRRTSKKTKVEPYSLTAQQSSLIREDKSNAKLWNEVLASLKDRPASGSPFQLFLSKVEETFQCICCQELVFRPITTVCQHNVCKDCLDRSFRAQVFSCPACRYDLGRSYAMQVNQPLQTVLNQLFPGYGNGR
MBD2 inh: MBD2-methylated oligo binding inhibition | 370,000 tested, 0.31% active | inhibition, % at 4.4 µM | Q9UBB5 | TR-FRET, MBD2 binding to methylated oligonucleotide; in the data active means inhibition above about 13%
LEDGF integ inh: blocks HIV-1 LEDGF/p75-dependent DNA integration; TR-FRET IN-LEDGF/p75 DNA integration, Eu/Cy5; inhibition, % at 3.7 µM; 370,000 tested, 0.64% active;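 active means inhibition above the screen-wide mean plus 3 SD, cut at about 13% in these data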;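 further: signal is the Cy5 over europium emission ratio at 671 and 618 nm; 0% = plate median of compound wells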
UHRF1 DNA bind: counter-screen for MBD2 inhibitors: human UHRF1 methylated DNA binding inhibitors; shares compounds with MBD2 inh; UHRF1 binding to methylated oligonucleotide, TR-FRET; inhibition, % at 4.4 µM; 1,000 tested, 25% active; AID 720530;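 further: UHRF1 SRA domain binding a labeled hemimethylated CpG hairpin DNA; 0% = vehicle only and 100% = reference inhibitor with vehicle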
MBD2 DBD conf: confirmation of human MBD2-DBD methylated oligonucleotide binding inhibitors; shares compounds with MBD2 inh; TR-FRET MBD2-DBD binding to methylated oligonucleotide; inhibition, % at 4.4 µM; 1,000 tested, 26% active; in the data active means inhibition above about 14%
Numbers without * were called inactive; . = not tested or not shown. Unless noted, no stated cut-off is given here; in the data, active means inhibition above about 21%; inactive means the rest.

SMILES	TDP2 absorb	UHRF1 binding	MBD2 inh	LEDGF integ inh	UHRF1 DNA bind	MBD2 DBD conf
CC1(C(=O)NS(=O)(=O)c2ccc(Br)cc2)CCN1C(=O)CC1CCCCC1 (stereo not given)	6	4	18*	0	4	2
COc1ccc(S(=O)(=O)N(C)C[C@@H]2Oc3cc(C#CC4CCCCC4)ccc3S(=O)(=O)N([C@@H](C)CO)C[C@@H]2C)cc1	-8	27*	17*	-6	12	8
COc1ccc2c(c1)c[n+](C)c1c3cc(OC)c(OC)cc3ccc21	-2	-38	10	0	.	.
COc1ccc(NS(=O)(=O)c2ccc3ccccc3c2)c2ncccc12	-14	0	3	-14	.	.
O=C(Nc1ccc(Cl)cc1)c1csc(Cc2ccccc2)n1	5	2	-2	-3	.	.
CC(C)CCOc1cccc(OCC(=O)NC2CCS(=O)(=O)C2)c1 (stereo not given)	-9	1	-4	6	.	.
CC(=O)c1cc(-c2ccc(F)cc2)n(CCC(=O)NC(C)(C)C)c1C	-1	83*	36*	15*	3	1
Cc1cc(C(=O)OCC(=O)N(C)c2ccccc2)c2ccccc2n1	1	4	2	-2	.	.
COc1ccc(N(C)S(=O)(=O)c2cccc(C(=O)Nc3nc(C)c(C(C)=O)s3)c2)cc1	-6	17	15*	1	6	4
O=C(CCn1c(=O)oc2ccc(Cl)cc21)N1CCN(Cc2ccccc2)CC1	-20	3	3	-3	.	.
COc1ccc(NC(=O)/C(C#N)=C\c2ccc(Br)o2)cc1	7	14	14*	2	20	6
CCOc1cc(N2CCOCC2)c(OCC)cc1NC(=O)COC(=O)c1cc(C)oc1C	-2	4	15*	-6	13	3
CN(C)c1ncnc2c1ncn2[C@H]1CN(Cc2ccc(F)cc2)C[C@@H](CO)O1	0	-2	0	4	.	.
CNC(=S)N(Cc1cc2cc(OC)c(OC)cc2[nH]c1=O)C1CCCC1	9	2	20*	-2	11	3
O=C(OCc1ccc(F)cc1)c1ccc2c(c1)-c1ccccc1C2=O	1	1	-1	-3	.	.
Cc1ccc(NC(=O)CSc2nc3[nH]c(=O)cc(O)c3s2)c(Br)c1	-5	-1	64*	7	6	2
O=C(CSc1nc2[nH]c(=O)cc(O)c2s1)Nc1nncs1	16	2	23*	-3	8	3
COc1ccc(-c2nc3ccc(C)cn3c2Cc2ccccc2C(F)(F)F)cc1OC	-7	21*	14*	-2	8	6
CCOc1ccccc1C(=O)Nc1c[nH]c(=O)[nH]c1=O	3	2	-3	0	.	.
CCCCn1c(N)c(N(CC(C)C)C(=O)C(C)SCc2nc3sc(C)c(C)c3c(=O)[nH]2)c(=O)[nH]c1=O (stereo not given)	-6	0	20*	-2	6	0
N#Cc1nc(-c2ccccc2)oc1N1CCN(C(=O)c2ccco2)CC1	-3	1	-2	0	.	.
O=C(Nc1cccnc1)C1(c2ccccc2)CCCC1	8	23*	16*	3	6	2
CCCN(C(=O)C(NC(=O)c1ccccc1)C(C)C)c1c(N)n(Cc2ccccc2)c(=O)[nH]c1=O (stereo not given)	-9	0	-5	-3	.	.
O=C(OCc1cc(=O)n2ccsc2n1)c1ccccc1NCCO	3	29*	31*	-1	15	11
O=C(O)CC(NC(=O)COc1ccc(Cl)cc1Cl)C(=O)O (stereo not given)	-12	1	26*	-2	5	2
SMILES	TDP2 absorb	UHRF1 binding	MBD2 inh	LEDGF integ inh	UHRF1 DNA bind	MBD2 DBD conf
COc1ccc(OCC(=O)Nc2c(C(=O)N3CCN(C)CC3)oc3ccccc23)cc1	9	-2	-3	-3	.	.
CNC12CCc3cc(OC)c(OC)c(c31)-c1cc3c(cc1C2)OCO3 (stereo not given)	-1	30*	23*	12	11	9
COc1ccc2c(c1)CO[C@@]21O[C@H](CCO)C[C@H](O)[C@H]1O	5	-1	-2	-10	.	.
CCN1CCN(CC(O)COCC2COc3ccccc3O2)CC1 (stereo not given)	11	16	16*	-1	6	0
C=C(C)C(=O)Nc1cccc(C2=NOC3(C2)C[C@@H](C(N)=O)N(C(=O)/C=C/CC)C3)c1 (stereo not given in full)	-3	67*	39*	9	69*	43*
O=CNc1cc2c(cc1Br)-c1ccccc1C2O (stereo not given)	-2	-3	1	0	.	.
COc1cc(OC)cc(-c2sc3ccc(OC)cc3c2C#CC2(N)CCCCC2)c1	8	29*	14*	9	3	7
C[N+]1(CC(=O)NNc2c3ccccc3nc3ccccc23)CCOCC1	-17	29*	40*	1	34*	31*
Cc1cc(Br)c2nc(-c3ccc(F)cc3)c(Cc3cccc(Cl)c3)n2c1	4	8	-5	-1	.	.
Cc1ccc(C(=O)NCCc2cccs2)cc1	-5	0	1	-4	.	.
Cc1cc(NC(=O)Nc2cc(F)ccc2F)no1	12	-3	-1	-1	.	.
COC(=O)c1ccc(NC(=O)CCc2nnc3ccc(NCc4ccco4)nn23)cc1	-10	8	14*	1	4	4
O=C(NCc1cccc(Cl)c1)c1ccc(-n2ccnc2)c2ccoc12	11	22*	14*	0	7	8
COc1ccc2c(c1)c(/C=N/Nc1ccc(C(=O)O)cc1)c(C)n2C	-18	0	15*	7	7	2
CCC[C@H](CN[C@@H](CNC)[C@H](C)O)NCCc1ccc(OC)cc1	5	1	-2	2	.	.
COC(=O)c1ccc2nc(-c3ccc(Cl)cc3)c(Cc3cccc(Cl)c3)n2c1	9	4	5	2	.	.
N#CCSc1ncnc2sc3c(c12)CCC3	10	24*	14*	5	7	4
COc1ccccc1NC(=O)c1cc(S(=O)(=O)NC2CCCC2)ccc1F	8	0	1	1	.	.
